Experimental data published in PMC4788533 (Investigational new drugs, 2015).

Legend:
[1] = type: in vivo, human; conditions: PO BID, with cetuximab 250 mg/m^2 weekly following a 400 mg/m^2 load
[2] = Selumetinib plasma pharmacokinetics; type: in vivo, human; conditions: for Log (Cmax (ng/mL) – dose normalized) / Log(AUC 0-∞ (ng/mL × hr) – dose normalized): mean ± SD; for half-life: T ½
Outline: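 Patients with refractory solid tumours or KRAS-mutant CRC took oral MEK inhibitor capsules fasting, with the morning dose ≥1 h before the anti-EGFR antibody (400 mg/m2 IV load, then 250 mg/m2 weekly; 28-day cycles). EDTA plasma was drawn at baseline and 0.5–12 h post-dose on C1D1, and assayed by validated LC-MS/MS (LOD 3.91 ng/ml). Analysis was noncompartmental. Dose levels 1–2 were pooled.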

[3] = solid formulation, orally twice daily; cited from earlier work
ERK phosphorylation = conditions: peripheral blood mononuclear cells and tumor biopsies; cited from earlier work
[4] = day 1 of cycle 1, dose level 1 (selumetinib 50mg), N=6, mean ± SD
[5] = day 1 of cycle 1, dose level 1 and 2 combined (N=10)
[6] = day 1 of cycle 1, dose level 2 (selumetinib 50mg), N=4, mean ± SD
[7] = day 1 of cycle 1, dose level 3 incl. expansion cohort (N=22)
[8] = human, plasma, oral, 50 mg, day 1 of cycle 1, dose level 1 (selumetinib 50mg), N=6, mean ± SD
[9] = human, plasma, oral, 50 mg, day 1 of cycle 1, dose level 2 (selumetinib 50mg), N=4, mean ± SD

## Cn1cnc2c(F)c(Nc3ccc(Br)cc3Cl)c(C(=O)NOCCO)cc21 [selumetinib]
[1]
  maximum tolerated dose of the combination, selumetinib part: 75 mg
[2]; [4]
  Cl/F: 23.9 ± 5.48 L/h
  V/F: 76.9 ± 18.1 L
[2]; [5]
  Log (Cmax (ng/mL) – dose normalized): 3.19 ± 0.23
  Log(AUC 0-∞ (ng/mL × hr) – dose normalized): 4.23 ± 0.17
[2]; day 1 of cycle 1, dose level 2 (selumetinib 50mg), N=4, geometric mean (CV)
  Cmax: 1143 (CV 0.28) ng/mL
[2]; [6]
  Cl/F: 21.0 ± 2.53 L/h
  V/F: 70.4 ± 19.7 L
[2]; [7]
  Log (Cmax (ng/mL) – dose normalized): 3.00 ± 0.43
  Log(AUC 0-∞ (ng/mL × hr) – dose normalized): 4.24 ± 0.54
[2]; human, plasma, oral
  AUC: 3210 to 5200 ng·h/mL
[2]; human, plasma, oral, 50 mg, day 1 of cycle 1, dose level 1 (selumetinib 50mg), N=6, geometric mean (CV)
  AUC(0-inf): 3210 ng·h/mL
[2]; human, plasma, oral, 50 mg, day 1 of cycle 1, dose level 1 and 2 combined (50mg dose, N=10), geometric mean (CV)
  AUC(0-inf): 3450 ng·h/mL
[2]; human, plasma, oral, 50 mg, day 1 of cycle 1, dose level 2 (selumetinib 50mg), N=4, geometric mean (CV)
  AUC(0-inf): 3610 ng·h/mL
[2]; human, plasma, oral, 50 mg, Cmax, day 1 of cycle 1, dose level 1 (selumetinib 50mg), N=6, geometric mean (CV)
  Cmax: 1320 ng/mL
[2]; [8]
  half-life: 2.28 ± 0.55 h
  Tmax: 1.13 ± 0.25 h
[2]; [9]
  half-life: 2.31 ± 0.55 h
  Tmax: 1.92 ± 1.28 h
[3]
  maximum tolerated dose (MTD) of selumetinib, single agent: 75 mg
ERK phosphorylation
  ERK phosphorylation following selumetinib treatment: Inhibition of ERK phosphorylation was observed
